≈ marks a conversion by molar mass, not a printed value.
What was measured:
[1] = test system: 1A9; assay: Cytotoxicity against human 1A9 cells after 3 days by SRB assay; format: functional, cell-based; details: 1A9, 72 h
How it was run: (§1)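 Stock cultures were kept in RPMI-1640 with 25 mM HEPES, 0.25% sodium bicarbonate, 10% FBS and 100 µg/mL kanamycin. Freshly trypsinized cells were seeded at 1500-7500 per well with compounds diluted from DMSO stock and cultured 3 days. Cells were fixed with cold 50% TCA, stained with 0.4% SRB, and the solubilized dye was read at 562 nm. IC50 was the concentration giving a 50% absorbance reduction versus untreated cells.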

[2] = test system: PC-3; assay: Cytotoxicity against human PC3 cells after 3 days by SRB assay; format: functional, cell-based; details: PC-3, 72 h; how it was run: as §1
[3] = test system: KB; assay: Cytotoxicity against human KB cells after 3 days by SRB assay; format: functional, cell-based; details: 72 h; how it was run: as §1
[4] = test system: SK-MEL-2; assay: Cytotoxicity against human SK-MEL-2 cells after 3 days by SRB assay; format: functional, cell-based; details: SK-MEL-2, 72 h; how it was run: as §1
[5] = Cytotoxicity against human U87MG cells after 3 days by SRB assay; format: functional, cell-based, U-87MG ATCC; details: U-87 MG, 72 h; how it was run: as §1
[6] = test system: HCT-8; assay: Cytotoxicity against human HCT8 cells after 3 days by SRB assay; format: functional, cell-based; details: HCT-8, 72 h; how it was run: as §1
[7] = test system: MCF7; assay: Cytotoxicity against human MCF7 cells after 3 days by SRB assay; format: functional, cell-based; details: MCF7, 72 h; how it was run: as §1
[8] = test system: A549; assay: Cytotoxicity against human A549 cells after 3 days by SRB assay; format: functional, cell-based; details: A549, 72 h; how it was run: as §1
[9] = Cytotoxicity against human KBVIN cells after 3 days by SRB assay; format: functional, cell-based; details: 72 h; how it was run: as §1
[10] = test system: KB; assay: Cytotoxicity against human KB cells at 10 ug/ml after 3 days by SRB assay; format: functional; details: 72 h

Work on `CC1(C)C=Cc2c(cc3c(c2O)C(=O)C[C@@H](c2ccccc2O)O3)O1` [BUCERACIDIN B] yielded an IC50 [1] of 11.5 µg/mL (≈ 34 µM), an IC50 [2] of 13 µg/mL (≈ 38.4 µM) and an IC50 [3] of 9.5 µg/mL (≈ 28.1 µM). The IC50 [4] was 14 µg/mL (≈ 41.4 µM), the IC50 [5] was 14.2 µg/mL (≈ 42 µM) and the IC50 [6] was 12.8 µg/mL (≈ 37.8 µM). The IC50 [7] was 9.3 µg/mL (≈ 27.5 µM), the IC50 [8] was 9.9 µg/mL (≈ 29.3 µM) and the IC50 [9] was 9.5 µg/mL (≈ 28.1 µM).

`CC(C)=CCc1c2c(c(O)c3c1O[C@H](c1ccccc1O)CC3=O)C=CC(C)(C)O2` [MINIMIFLORIN] showed an IC50 [1] of 7.6 µg/mL (≈ 18.7 µM), an IC50 [2] of 9.8 µg/mL (≈ 24.1 µM) and an IC50 [3] of 7.3 µg/mL (≈ 18 µM). For the same compound, the IC50 [4] was 9 µg/mL (≈ 22.1 µM), the IC50 [5] was 11 µg/mL (≈ 27.1 µM) and the IC50 [6] was 7.2 µg/mL (≈ 17.7 µM). It also gave an IC50 [7] of 7.5 µg/mL (≈ 18.5 µM), an IC50 [8] of 8 µg/mL (≈ 19.7 µM) and an IC50 [9] of 7.7 µg/mL (≈ 18.9 µM).

For `CO[C@H]1C(=O)c2c(cc3c(c2O)C=CC(C)(C)O3)O[C@@H]1c1ccccc1O` [BUCERACIDIN A], the IC50 [1] was 14.9 µg/mL (≈ 40.4 µM), the IC50 [2] was 16.3 µg/mL (≈ 44.2 µM) and the IC50 [3] was over 10 µg/mL. For the same compound, the IC50 [4] was 15.6 µg/mL (≈ 42.3 µM), the inhibition at 10 µg/mL [10] was 31% and the IC50 [5] was 16.1 µg/mL (≈ 43.7 µM). It also gave an IC50 [6] of 15.5 µg/mL (≈ 42.1 µM), an IC50 [7] of 13.6 µg/mL (≈ 36.9 µM) and an IC50 [8] of 14.1 µg/mL (≈ 38.3 µM). The IC50 [9] was 15 µg/mL (≈ 40.7 µM).

In the case of `CC(C)=CCc1c2c(c(O)c3c1O[C@H](c1ccccc1O)[C@@H](O)C3=O)C=CC(C)(C)O2`, the IC50 [1] is reported as 15 µg/mL (≈ 35.5 µM), the IC50 [2] is reported as 15.4 µg/mL (≈ 36.5 µM) and the IC50 [3] is reported as 16.5 µg/mL (≈ 39.1 µM). For the same compound, the IC50 [4] was 14.8 µg/mL (≈ 35 µM), the IC50 [5] was 14.8 µg/mL (≈ 35 µM) and the IC50 [6] was 12.1 µg/mL (≈ 28.6 µM). The IC50 [7] was 12.8 µg/mL (≈ 30.3 µM), the IC50 [8] was 13.5 µg/mL (≈ 32 µM) and the IC50 [9] was 13.3 µg/mL (≈ 31.5 µM).

With `CC(C)=CCc1c2c(c(O)c3c1O[C@H](c1ccccc1)[C@@H](O)C3=O)C=CC(C)(C)O2` [MUNDULINOL] the IC50 [1] was 8.2 µg/mL (≈ 20.2 µM), the IC50 [2] was 9.3 µg/mL (≈ 22.9 µM) and the IC50 [3] was 8.5 µg/mL (≈ 20.9 µM). The IC50 [4] was 8.5 µg/mL (≈ 20.9 µM), the IC50 [5] was 13 µg/mL (≈ 32 µM) and the IC50 [6] was 7 µg/mL (≈ 17.2 µM). For the same compound, the IC50 [7] was 7.5 µg/mL (≈ 18.5 µM), the IC50 [8] was 7.5 µg/mL (≈ 18.5 µM) and the IC50 [9] was 7.5 µg/mL (≈ 18.5 µM).

`CO[C@H]1C(=O)c2c(O)c3c(c(CC=C(C)C)c2O[C@@H]1c1ccccc1O)OC(C)(C)C=C3` showed an IC50 [1] of 7.8 µg/mL (≈ 17.9 µM), an IC50 [2] of 8.4 µg/mL (≈ 19.2 µM) and an IC50 [3] of 6.5 µg/mL (≈ 14.9 µM). For the same compound, the IC50 [4] was 7.8 µg/mL (≈ 17.9 µM), the IC50 [5] was 8.6 µg/mL (≈ 19.7 µM) and the IC50 [6] was 7.2 µg/mL (≈ 16.5 µM). It also gave an IC50 [7] of 7 µg/mL (≈ 16 µM), an IC50 [8] of 7.6 µg/mL (≈ 17.4 µM) and an IC50 [9] of 7 µg/mL (≈ 16 µM).

— ChEMBL document CHEMBL1159337, “Antitumor agents. 221.1 buceracidins A and B, two new flavanones from Bucida buceras” (J Nat Prod, 2003)
